# Hits are enriched below; roughly 1.8% of the tested compounds scored in any of these assays.
# SIAE inh – human SIAE inhibitors, primary screen, biochemical, fluorescence polarization, FP-Rh probe, 1536-well HTS; Sialate O-acetylesterase (Homo sapiens), Q9HAT2; SIAE FP-Rh probe binding; inhibition, % at 9.66 µM; hit rate 0.69% among 370,000; AID 1053197, 2014;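 active means inhibition above a cutoff: mean of compounds within the control limits plus 3 SD of those, cut at about 17% in these data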;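 further: 0% = plate median of compound wells and 100% = probe without SIAE protein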
# ABHD4 inh – ABHD4 inhibitors, primary screen, biochemical, fluorescence polarization, mouse; (Lyso)-N-acylphosphatidylethanolamine lipase (Mus musculus), Q8VD66; purified mABHD4, FP-Rh probe fluorescence polarization; inhibition, % at 8.92 µM; hit rate 0.54% among 370,000; AID 720543, 2013;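 active means inhibition exceeding the mean over every tested compound plus 3 SD, cut at about 30% in these data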;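 further: 0% = plate median of compound wells and 100% = S159A mutant with DMSO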
#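 Test system: mouse ABHD4 enzyme, wild type. Reagent: FP-Rh fluorescent activity-based probe, added after compound pre-incubation. Timing: pre-incubation 45 min, probe exposure 60 min, at 25 °C. Technique: FP readout, ex 525 nm / em 598 nm. Benchmarks: high control S159A mutant with DMSO, low control median of compound wells.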
# Tn6 DDE FP – inhibitors of Tn6 peptide binding to fibrin DD(E), primary screen, biochemical, fluorescence polarization, human fibrin, Tn6 probe; Fibrinogen beta chain (Homo sapiens), P02675; Fibrin DD(E) TRITC-Tn6 fluorescence polarization displacement; inhibition, % at 8.3 µM; hit rate 0.21% among 370,000; AID 720509, 2013;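 active means inhibition above a per-campaign cutoff: mean of compounds within control limits plus 3 SD, cut at about 15% in these data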;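 further: 0% = median of all compound wells on the plate and 100% = blocking peptide control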
# Target sequence (P02675 whole entry, looked up): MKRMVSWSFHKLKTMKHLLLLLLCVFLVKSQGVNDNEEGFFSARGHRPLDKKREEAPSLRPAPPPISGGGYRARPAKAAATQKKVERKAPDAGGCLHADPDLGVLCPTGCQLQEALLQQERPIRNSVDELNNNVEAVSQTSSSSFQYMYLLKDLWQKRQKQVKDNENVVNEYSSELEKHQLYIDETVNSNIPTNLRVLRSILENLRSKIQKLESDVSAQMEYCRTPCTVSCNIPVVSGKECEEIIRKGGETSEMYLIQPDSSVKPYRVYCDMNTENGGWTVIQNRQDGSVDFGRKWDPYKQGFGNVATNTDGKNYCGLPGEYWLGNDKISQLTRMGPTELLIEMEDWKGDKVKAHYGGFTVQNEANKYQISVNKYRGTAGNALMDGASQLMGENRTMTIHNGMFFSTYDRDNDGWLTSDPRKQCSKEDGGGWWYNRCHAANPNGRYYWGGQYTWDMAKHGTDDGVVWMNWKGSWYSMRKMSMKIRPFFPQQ
# HTRA1 inhibitor – HTRA1 serine protease inhibitors, primary screen, biochemical, fluorescence polarization, HTS; recombinant HTRA1, FP-rhodamine activity-based probe; inhibition, % at 5.96 µM; Q92743; hit rate 0.5% among 340,000; in the data active means inhibition above about 36%;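 further: 0% = enzyme with DMSO and 100% = wells lacking enzyme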
# TCR-CD3 inh – inhibitors of human TCR-CD3 interaction, primary screen, biochemical, fluorescence, TAMRA-labeled TCR probe. hit rate 0.37% among 360,000. T-cell receptor (TCR). inhibition, % at 9.4 µM; in the data active means inhibition above about 19%;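 further: recombinant mutant TCR 2C K166C tagged with TAMRA read by polarization; 0% = receptor in buffer alone and 100% = receptor with positive control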
# DDE Tn7 FP inh – inhibitors of Tn7 peptide binding to fibrin DD(E), primary screen, biochemical, fluorescence polarization, human fibrin, Tn7 probe; inhibition, % at 8.3 µM; Fibrinogen beta chain (Homo sapiens), P02675; FP displacement of FITC-Tn7 peptide from fibrin DD(E); 0% = median of compound wells per plate; hit rate 0.13% among 370,000;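 active means inhibition above the mean of compounds falling within the control limits plus 3 SD of them, cut at about 14% in these data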;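 further: 0% = plate median of compound wells and 100% = 10 µM Aha-Tn7 peptide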
#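 Test system – human fibrin DD(E) · Times – 10 min preincubation, 3 h with tracer, room temperature · Detection – fluorescence polarization of the labelled Tn7 tracer · Measure – percent inhibition normalized to high-control wells · Benchmarks – high control wells with 10 µM unlabelled Aha-Tn7 peptide (full inhibition) · Repeats – singlicate testing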
# mABHD4 conf – ABHD4 inhibitors, retest, confirmation, biochemical, fluorescence polarization, mouse. shares compounds with ABHD4 inh. purified mABHD4, FP-Rh probe fluorescence polarization. inhibition, % at 8.92 µM. hit rate 55% among 1,800;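 active means mean inhibition across replicates above the hit cutoff set in the primary screen, cut at about 30% in these data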;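 further: 0% = wild-type ABHD4 with DMSO and 100% = catalytically dead S159A mutant with DMSO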
# Starred values were filed as active, the others as inactive; / = no result given; ! = a repeat was not active.
SMILES,SIAE inh,ABHD4 inh,Tn6 DDE FP,HTRA1 inhibitor,TCR-CD3 inh,DDE Tn7 FP inh,mABHD4 conf
Cc1ccc2oc(C(=O)Nc3ccc(S(=O)(=O)Nc4onc(C)c4C)cc3)c(C)c2c1,-10,5,-5,3,2,-3,/
COC(=O)COc1ccc(C2Nc3c(Cl)ccc(C(=O)O)c3C3C=CCC32)cc1 (stereo not drawn),-7,36*,3,28,16,-6,20
COC(=O)[C@]12C[C@H](CC(=O)NCCC(C)C)C(=O)N(Cc3cccc4ccccc34)C1=C[C@H](C(C)C)O[C@@H]2C1CC1,4,-5,2,/,/,-1,/
COc1cccc(/C=C2/C(=O)NN(c3ccc(C)c(C)c3)C2=O)c1,11,35*,-5,3,5,-16,13
C#CCN1CC(N(C)CCOC(=O)c2ccc(OC)c(OC)c2)CS1(=O)=O (stereo not drawn),-2,5,-2,/,/,4,/
Fc1ccc2nc(Nc3ccccc3)sc2c1,10,0,1,-12,-5,1,/
C[C@H]1C(=O)N2[C@@H](C[C@]3(c4c[nH]c5ccccc45)c4ccccc4N(S(=O)(=O)c4ccccc4)[C@H]23)C(=O)N1C,-2,10,-4,/,/,-5,/
COC1=C[C@H](C(=O)NCc2ccc(OC)cc2)C(C)C(c2ccccc2)CC1=O (stereo partly drawn),7,-8,-6,/,/,8,/
COc1ccccc1NS(=O)(=O)c1ccc(O)c(C(=O)OCc2cccc([N+](=O)[O-])c2)c1,-2,32*,-4,-12,1,2,38*
C(=NNc1ccc2ccccc2n1)c1ccccn1,7,44*,-5,/,-5,5,12
O=C(O)c1[nH]c2ccccc2c1C(c1cc(Br)ccc1O)c1c(C(=O)O)[nH]c2ccccc12,4,43*,3,1,9,10,47*
COC(=O)[C@]12C[C@H](CC(=O)NCCCCc3ccccc3)C(=O)N(Cc3ccco3)C1=C[C@H](C1CCCC1)O[C@@H]2C,0,1,0,/,/,-8,/
CCCCCCCOC(=O)C[N+](C)(C)CCOC1CC2CCC1(C)C2(C)C (stereo not drawn),3,38*,2,14,4,-3,50*
Cc1ccc([N+](=O)[O-])c(NC(=O)COC(=O)C2CC3CCCC(C2)C3=O)c1C (stereo not drawn),-1,-2,-3,3,-1,2,/
COc1cccc(/C=N/Nc2nccnc2Cl)c1O,-1,30*,2,1,1,9,41*
O=C1C(=O)c2ccccc2C(O)=C1CC=C(Cl)Cl,1,38*,9,15,0,-5,17
CC1CCCC(C)N1C(=O)COC(=O)CCC(=O)c1cccs1 (stereo not drawn),5,60*,6,-2,9,-2,-7
O=C(c1cc([N+](=O)[O-])ccc1Cl)N1CCN(c2ccc([N+](=O)[O-])cc2)CC1,-1,40*,3,-5,-1,-3,-3
CC(C)(C)c1ccc(S(=O)(=O)Nc2noc3ccccc23)cc1,5,30*,-5,-1,0,-1,16
COc1ccc(S(=O)(=O)/N=C2/NC(=O)/C(=C/c3ccco3)S2)cc1,-23,29,1,3,12,-2,/
C=CCN1C(=O)/C(=C2/Sc3ccccc3N2CC)SC1=S,-2,2,6,-6,1,3,/
CCN(Cc1ccccc1)c1ccc(/C=N/N=C(N)N)cc1,6,46*,1,23,0,-6,62*
COc1ccccc1NC(=O)COC(=O)c1cc2ccccc2cc1O,1,-5,0,5,0,4,/
CCC(C)COC(c1ccccc1)(c1ccccc1)C(Oc1nc(C)cc(C)n1)C(=O)O (stereo not drawn),-1,31*,0,-3,2,6,35*
N#Cc1ccc(OC[C@@H](O)CN2CCC(C(O)(c3ccccc3)c3ccccc3)CC2)cc1F,-4,4,4,/,/,-7,/
SMILES,SIAE inh,ABHD4 inh,Tn6 DDE FP,HTRA1 inhibitor,TCR-CD3 inh,DDE Tn7 FP inh,mABHD4 conf
O=C(Nc1cccc(C(F)(F)F)c1)OCCCN1CCC2(CCC(c3ccccc3)CC2)C1=O (stereo not drawn),1,-10,5,/,/,4,/
CCOC(=O)C1=NOC(C(C)=O)(C(=O)Nc2cc(C)cc(C)c2)C1 (stereo not drawn),1,4,4,/,/,7,/
COc1ccc(-c2nc3ccccn3c2NCc2ccc3c(c2)OCO3)cc1,2,9,10,2,2,4,/
O=C(COc1ccccc1)Nc1nc2cc3c(cc2s1)OCO3,-9,36*,-4,-3,5,-1,40*
COCC(=O)NNC(=O)c1ccccc1OC,0,2,1,2,6,1,/
Nc1c(Br)cc2c([nH]c(=O)c3ccccc32)c1Br,8,42*,-19,20,-8,-6,37*
O=S(=O)(NCc1ccccc1)c1ccc(Cl)cc1,1,3,2,-6,2,0,/
COC(=O)C1CN(C2CCCC2)CCS(=O)(=O)N1Cc1cn(Cc2ccc(F)cc2)nn1 (stereo not drawn),-1,-1,6,/,/,-7,/
CCN(CC)S(=O)(=O)c1ccc(N2CCCCC2)c(NC(=O)C2CSC3(C)CCC(=O)N23)c1 (stereo not drawn),3,40*,0,-9,0,4,36*
Cc1nc(NC(=O)COc2ccccc2)sc1C(=O)Nc1cccc(Cl)c1,-7,43*,-4,-20,7,4,33*
Cn1c(-c2ccsc2)c(-c2cccs2)c2cc(-c3ccc4cc[nH]c4c3)ccc21,12,35*,-2,19,-5,-1,40*
Oc1ccc(NC(=S)Nc2ccccc2)cc1,8,42*,2,5,8,11,-7
Nc1ccc(O)cc1C(=O)OCC(=O)c1ccc(C2CCCCC2)cc1,13,53*,-13,29,3,0,39*
Cc1cc(NS(=O)(=O)c2ccc(NC(=O)CSc3nnc(-c4ccco4)n3-c3ccc(Cl)cc3)cc2)nc(C)n1,-4,-2,-5,/,/,-1,/
NS(=O)(=O)c1cccc2c1c([N+](=O)[O-])cc1nc(O)c(O)nc12,0,31*,4,2,8,0,11
CCOC(=O)C(=O)NCc1ccc(/C=C2/N=C(C)C(C(=O)OCC)=C2O)o1,3,15,-8,8,6,-9,/
COC(=O)[C@H](CC(C)C)N(Cc1cn(Cc2ccc(C)cc2)nn1)S(=O)(=O)c1ccc(F)cc1Br,2,-6,-5,/,/,1,/
O=C(Oc1cncc(Cl)c1)c1ccco1,0,0,0,1,2,-5,/
